Active and inactive are the calls of the source. No cut-off for these calls is given here.
Legend:
MCF7 [1] = experiment: Effect on alpha-tubulin acetylation in human MCF7 cells at 50 uM after 6 to 18 hrs by Western blotting analysis; format: functional, cell-based
How it was run: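 MCF-7 cells seeded 24 h ahead, treated for 6 or 18 h, then lysed in M-PER. Lysates run on SDS-PAGE, transferred to nitrocellulose and probed with mouse monoclonal anti-acetylated α-tubulin and anti-total α-tubulin. Detection with peroxidase anti-mouse secondary and ECL Plus.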

A549 [2] = experiment: Cell cycle arrest in human A549 cells assessed as accumulation at G1 phase at 100 uM after 18 hrs by propidium iodide staining-based FACS flow cytometric analysis (reference value: 62.3%); format: functional
[3] = biological target: T1, NAD-dependent protein deacetylase sirtuin-2 (Homo sapiens, UniProt Q8IXJ6); experiment: Inhibition of human recombinant GST-tagged SIRT2 using KI179 as substrate preincubated for 5 mins followed by enzyme addition measured after 1 hr by fluorescence assay
T1 sequence (Q8IXJ6 whole entry): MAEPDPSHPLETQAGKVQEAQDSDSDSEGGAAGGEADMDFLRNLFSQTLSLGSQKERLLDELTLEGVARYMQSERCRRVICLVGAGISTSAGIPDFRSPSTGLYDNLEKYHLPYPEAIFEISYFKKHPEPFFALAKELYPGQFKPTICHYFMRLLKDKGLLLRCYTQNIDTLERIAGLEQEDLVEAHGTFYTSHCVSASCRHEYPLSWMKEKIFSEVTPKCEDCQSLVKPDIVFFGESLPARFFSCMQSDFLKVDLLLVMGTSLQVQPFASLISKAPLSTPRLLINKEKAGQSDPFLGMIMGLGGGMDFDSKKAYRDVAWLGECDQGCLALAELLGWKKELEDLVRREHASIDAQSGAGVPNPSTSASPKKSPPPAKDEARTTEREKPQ
How it was run: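 Fluor de Lys deacetylation assay. […] Mix preincubated 5 min at room temperature, started with enzyme, run 1 h at 37°C. Developer with 2 mM nicotinamide then added for 45 min at 37°C before fluorescence reading.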

[4] = biological target: T2, NAD-dependent protein deacetylase sirtuin-3, mitochondrial (Homo sapiens) (UniProt Q9NTG7); conditions: at 50 µM;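 note: recombinant His-tagged human SIRT3 with KI179 substrate, fluorescence read after 1 h, inhibition expressed relative to control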
T2 sequence (whole entry): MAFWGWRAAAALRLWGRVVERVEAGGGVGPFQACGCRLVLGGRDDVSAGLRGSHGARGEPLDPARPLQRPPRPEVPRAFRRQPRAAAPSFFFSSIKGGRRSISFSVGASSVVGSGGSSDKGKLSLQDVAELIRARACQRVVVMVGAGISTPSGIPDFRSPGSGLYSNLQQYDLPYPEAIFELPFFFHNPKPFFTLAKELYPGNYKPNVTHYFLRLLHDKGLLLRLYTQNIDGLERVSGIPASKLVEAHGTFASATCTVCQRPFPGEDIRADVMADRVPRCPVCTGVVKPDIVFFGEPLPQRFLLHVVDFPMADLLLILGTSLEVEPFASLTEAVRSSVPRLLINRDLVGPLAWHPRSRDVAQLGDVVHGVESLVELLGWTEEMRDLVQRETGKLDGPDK

MCF7 [5] = experiment: Cell cycle arrest in human MCF7 cells assessed as accumulation at G2 phase at 100 uM after 18 hrs by propidium iodide staining-based FACS flow cytometric analysis (reference value: 14.7%); format: functional
[6] = biological target: T3, NAD-dependent protein deacetylase sirtuin-1 (Homo sapiens) (UniProt Q96EB6); conditions: at 50 µM
T3 sequence (whole entry): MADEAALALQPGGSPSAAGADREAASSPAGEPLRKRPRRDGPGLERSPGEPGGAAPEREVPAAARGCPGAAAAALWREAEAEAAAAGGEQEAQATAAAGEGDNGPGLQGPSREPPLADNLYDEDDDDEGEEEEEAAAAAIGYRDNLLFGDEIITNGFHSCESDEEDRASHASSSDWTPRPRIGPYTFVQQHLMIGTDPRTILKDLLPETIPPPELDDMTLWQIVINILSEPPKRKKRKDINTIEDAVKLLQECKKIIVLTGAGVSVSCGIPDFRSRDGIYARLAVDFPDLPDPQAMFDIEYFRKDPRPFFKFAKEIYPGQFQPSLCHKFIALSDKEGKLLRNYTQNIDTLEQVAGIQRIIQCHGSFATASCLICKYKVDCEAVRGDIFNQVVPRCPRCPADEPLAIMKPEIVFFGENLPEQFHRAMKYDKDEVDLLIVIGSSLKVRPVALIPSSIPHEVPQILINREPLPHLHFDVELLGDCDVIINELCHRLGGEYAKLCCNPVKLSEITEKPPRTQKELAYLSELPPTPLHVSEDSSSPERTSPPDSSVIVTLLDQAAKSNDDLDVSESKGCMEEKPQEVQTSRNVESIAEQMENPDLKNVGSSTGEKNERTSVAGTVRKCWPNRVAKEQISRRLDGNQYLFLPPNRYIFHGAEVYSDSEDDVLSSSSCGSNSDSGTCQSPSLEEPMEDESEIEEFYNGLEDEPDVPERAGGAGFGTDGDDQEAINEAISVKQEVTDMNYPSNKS

[7] = biological target: T3, NAD-dependent protein deacetylase sirtuin-1 (Homo sapiens); experiment: Inhibition of SIRT1 in etoposide-induced human MCF7 cells assessed as increase in p53 acetylation at Lys382 at 50 uM after 5 hrs by Western blotting analysis; format: cell-based
How it was run: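 MCF-7 cells seeded 24 h ahead, then given 50 μM compound and 100 μM etoposide together for 5 h before harvest. Acetylated p53 detected by Western blot; run once per compound.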

MCF7 [8] = experiment: Cytotoxicity against human MCF7 cells at 50 uM by LDH assay; format: functional, cell-based
A549 [9] = experiment: Cell cycle arrest in human A549 cells assessed as accumulation at S phase at 100 uM after 18 hrs by propidium iodide staining-based FACS flow cytometric analysis (reference value: 17.8%); format: functional

COc1ccc(C(=O)CNC(=O)[C@H](CCCCNC(C)=S)NC(=O)OCc2ccccc2)cc1 was tested, and the Activity (MCF7 [1]) was “inactive”, the Activity (A549 [2]) was 82.2% and the IC50 [3] was 2530 nM. For the same molecule, the inhibition [4] was 82%, the Activity (MCF7 [5]) was 8.7% and the inhibition [6] was 97%. For the same molecule, the inhibition [7] was “Active”, the Activity (MCF7 [8]) was “inactive” and the Activity (A549 [9]) was 7.7%.
